Source: ChEMBL document CHEMBL5376013, “Design, synthesis and biological evaluation of novel morpholinopyrimidine-5-carbonitrile derivatives as dual PI3K/mTOR inhibitors” (RSC Med Chem, 2024)

Assays:
Assay type in all cases: functional
Conditions in all cases: read-out: GI
SK-MEL-2 = experiment: Antitumor activity against human SK-MEL-2 cells assessed as growth inhibition at 10 uM relative to control
How it was run: (§1)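 After drug addition, plates were incubated 48 h at 37 °C under 5% CO2. Adherent cells were fixed with cold TCA (10% final, 60 min, 4 °C) and suspension cells with 16% final TCA. Staining used 0.4% SRB in 1% acetic acid, solubilized in 10 mM trizma, read at A515. Percent growth was calculated from time-zero, control and treated absorbances.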

SR = experiment: Antitumor activity against human SR cells assessed as growth inhibition at 10 uM relative to control
How it was run: (§2)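 Drug exposure 48 h at 37 °C, 5% CO2. Adherent cells fixed with cold TCA (10% final), suspension cells with TCA (16% final). Stained with 0.4% SRB in 1% acetic acid, dissolved in 10 mM Tris, A515. Growth relative to time-zero and untreated control.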

LOX IMVI = experiment: Antitumor activity against human LOX IMVI cells assessed as growth inhibition at 10 uM relative to control; how it was run: as §1
SF-295 = experiment: Antitumor activity against human SF-295 cells assessed as growth inhibition at 10 uM relative to control; how it was run: as §1
MDA-MB-231 = experiment: Antitumor activity against human MDA-MB-231 cells assessed as growth inhibition at 10 uM relative to control; how it was run: as §1
SNB-75 = experiment: Antitumor activity against human SNB-75 cells assessed as growth inhibition at 10 uM relative to control; how it was run: as §2
786-0 = experiment: Antitumor activity against human 786-0 cells assessed as growth inhibition at 10 uM relative to control; how it was run: as §1
COLO 205 = experiment: Antitumor activity against human COLO 205 cells assessed as growth inhibition at 10 uM relative to control; how it was run: as §1
HCT-15 = experiment: Antitumor activity against human HCT-15 cells assessed as growth inhibition at 10 uM relative to control; how it was run: as §1
UACC-62 = experiment: Antitumor activity against human UACC-62 cells assessed as growth inhibition at 10 uM relative to control; how it was run: as §2
TK-10 = experiment: Antitumor activity against human TK-10 cells assessed as growth inhibition at 10 uM relative to control; how it was run: as §2
MDA-MB-468 = experiment: Antitumor activity against human MDA-MB-468 cells assessed as growth inhibition at 10 uM relative to control; how it was run: as §1
SF-268 = experiment: Antitumor activity against human SF-268 cells assessed as growth inhibition at 10 uM relative to control; how it was run: as §1
RXF 393 = experiment: Antitumor activity against human RXF 393 cells assessed as growth inhibition at 10 uM relative to control; how it was run: as §1
SK-MEL-5 = experiment: Antitumor activity against human SK-MEL-5 cells assessed as growth inhibition at 10 uM relative to control; how it was run: as §2
SK-OV-3 = experiment: Antitumor activity against human SK-OV-3 cells assessed as growth inhibition at 10 uM relative to control; how it was run: as §2
OVCAR-8 = experiment: Antitumor activity against human OVCAR-8 cells assessed as growth inhibition at 10 uM relative to control; how it was run: as §1
HOP-92 = experiment: Antitumor activity against human HOP-92 cells assessed as growth inhibition at 10 uM relative to control; how it was run: as §1
ACHN = experiment: Antitumor activity against human ACHN cells assessed as growth inhibition at 10 uM relative to control; how it was run: as §1
NCI/ADR-RES = experiment: Antitumor activity against human NCI-ADR-RES cells assessed as growth inhibition at 10 uM relative to control; how it was run: as §1
CCRF-CEM = experiment: Antitumor activity against human CCRF-CEM cells assessed as growth inhibition at 10 uM relative to control; how it was run: as §1
Hs-578T = experiment: Antitumor activity against human Hs-578T cells assessed as growth inhibition at 10 uM relative to control; how it was run: as §1
IGROV-1 = experiment: Antitumor activity against human IGROV-1 cells assessed as growth inhibition at 10 uM relative to control; how it was run: as §1
SN12C = experiment: Antitumor activity against human SN12C cells assessed as growth inhibition at 10 uM relative to control; how it was run: as §2
HT-29 = experiment: Antitumor activity against human HT-29 cells assessed as growth inhibition at 10 uM relative to control; how it was run: as §1
MDA-MB-435 = experiment: Antitumor activity against human MDA-MB-435 cells assessed as growth inhibition at 10 uM relative to control; how it was run: as §1
UO-31 = experiment: Antitumor activity against human UO-31 cells assessed as growth inhibition at 10 uM relative to control; how it was run: as §2
SF-539 = experiment: Antitumor activity against human SF-539 cells assessed as growth inhibition at 10 uM relative to control; how it was run: as §1
HL-60 = experiment: Antitumor activity against human HL-60 cells assessed as growth inhibition at 10 uM relative to control; how it was run: as §1
Malme-3M = experiment: Antitumor activity against human Malme-3M cells assessed as growth inhibition at 10 uM relative to control; how it was run: as §1
MCF7 = experiment: Antitumor activity against human MCF7 cells assessed as growth inhibition at 10 uM relative to control; how it was run: as §1
NCI-H522 = experiment: Antitumor activity against human NCI-H522 cells assessed as growth inhibition at 10 uM relative to control; how it was run: as §1
HCT-116 = experiment: Antitumor activity against human HCT-116 cells assessed as growth inhibition at 10 uM relative to control; how it was run: as §1
T47D = experiment: Antitumor activity against human T47D cells assessed as growth inhibition at 10 uM relative to control; how it was run: as §2
A549 = experiment: Antitumor activity against human A549 cells assessed as growth inhibition at 10 uM relative to control; how it was run: as §1
HOP-62 = experiment: Antitumor activity against human HOP-62 cells assessed as growth inhibition at 10 uM relative to control; how it was run: as §1
K562 = experiment: Antitumor activity against human K562 cells assessed as growth inhibition at 10 uM relative to control; how it was run: as §1
NCI-H23 = experiment: Antitumor activity against human NCI-H23 cells assessed as growth inhibition at 10 uM relative to control; how it was run: as §1
NCI-H226 = experiment: Antitumor activity against human NCI-H226 cells assessed as growth inhibition at 10 uM relative to control; how it was run: as §1
SW-620 = experiment: Antitumor activity against human SW-620 cells assessed as growth inhibition at 10 uM relative to control; how it was run: as §2
RPMI-8226 = experiment: Antitumor activity against human RPMI-8226 cells assessed as growth inhibition at 10 uM relative to control; how it was run: as §1
MOLT-4 = experiment: Antitumor activity against human MOLT-4 cells assessed as growth inhibition at 10 uM relative to control; how it was run: as §1
U-251 = experiment: Antitumor activity against human U-251 cells assessed as growth inhibition at 10 uM relative to control; how it was run: as §2
CAKI-1 = experiment: Antitumor activity against human CAKI-1 cells assessed as growth inhibition at 10 uM relative to control; how it was run: as §1
DU-145 = experiment: Antitumor activity against human DU-145 cells assessed as growth inhibition at 10 uM relative to control; how it was run: as §1
A498 = experiment: Antitumor activity against human A498 cells assessed as growth inhibition at 10 uM relative to control; how it was run: as §1

SMILES: N#Cc1c(-c2ccc(Cl)cc2)nc(N/N=C2/C(=O)Nc3ccccc32)nc1N1CCOCC1
- inhibition of growth at 10 µM (SK-MEL-2): < 1%
- inhibition of growth at 10 µM (SR): 25.7%
- inhibition of growth at 10 µM (LOX IMVI): < 1%
- inhibition of growth at 10 µM (SF-295): < 1%
- inhibition of growth at 10 µM (MDA-MB-231): < 1%
- inhibition of growth at 10 µM (SNB-75): 21%
- inhibition of growth at 10 µM (786-0): < 1%
- inhibition of growth at 10 µM (COLO 205): 1%
- inhibition of growth at 10 µM (HCT-15): 1%
- inhibition of growth at 10 µM (UACC-62): < 1%
- inhibition of growth at 10 µM (TK-10): < 1%
- inhibition of growth at 10 µM (MDA-MB-468): < 1%
- inhibition of growth at 10 µM (SF-268): < 1%
- inhibition of growth at 10 µM (RXF 393): < 1%
- inhibition of growth at 10 µM (SK-MEL-5): < 1%
- inhibition of growth at 10 µM (SK-OV-3): < 1%
- inhibition of growth at 10 µM (OVCAR-8): < 1%
- inhibition of growth at 10 µM (HOP-92): < 1%
- inhibition of growth at 10 µM (ACHN): < 1%
- inhibition of growth at 10 µM (NCI/ADR-RES): < 1%
- inhibition of growth at 10 µM (CCRF-CEM): < 1%
- inhibition of growth at 10 µM (Hs-578T): < 1%
- inhibition of growth at 10 µM (IGROV-1): < 1%
- inhibition of growth at 10 µM (SN12C): < 1%
- inhibition of growth at 10 µM (HT-29): < 1%
- inhibition of growth at 10 µM (MDA-MB-435): < 1%
- inhibition of growth at 10 µM (UO-31): < 1%
- inhibition of growth at 10 µM (SF-539): < 1%
- inhibition of growth at 10 µM (HL-60): < 1%
- inhibition of growth at 10 µM (Malme-3M): < 1%
- inhibition of growth at 10 µM (MCF7): 1%
- inhibition of growth at 10 µM (NCI-H522): < 1%
- inhibition of growth at 10 µM (HCT-116): 10.5%
- inhibition of growth at 10 µM (T47D): < 1%
- inhibition of growth at 10 µM (A549): 12.9%
- inhibition of growth at 10 µM (HOP-62): < 1%
- inhibition of growth at 10 µM (K562): < 1%
- inhibition of growth at 10 µM (NCI-H23): < 1%
- inhibition of growth at 10 µM (NCI-H226): < 1%
- inhibition of growth at 10 µM (SW-620): 10.1%
- inhibition of growth at 10 µM (RPMI-8226): < 1%
- inhibition of growth at 10 µM (MOLT-4): < 1%
- inhibition of growth at 10 µM (U-251): < 1%
- inhibition of growth at 10 µM (CAKI-1): < 1%
- inhibition of growth at 10 µM (DU-145): < 1%
- inhibition of growth at 10 µM (A498): < 1%
